What was measured:
CYP1A2 [1] = target: T1, CYP1A2 (Homo sapiens, UniProt P05177); experiment: Fluorometric CYP1A2 assay in human hepatic microsomes; assay type: in vitro ADME; conditions: MI-1851 50 µM; α-naphthoflavone 6 µM
T1 sequence (P05177 1-516): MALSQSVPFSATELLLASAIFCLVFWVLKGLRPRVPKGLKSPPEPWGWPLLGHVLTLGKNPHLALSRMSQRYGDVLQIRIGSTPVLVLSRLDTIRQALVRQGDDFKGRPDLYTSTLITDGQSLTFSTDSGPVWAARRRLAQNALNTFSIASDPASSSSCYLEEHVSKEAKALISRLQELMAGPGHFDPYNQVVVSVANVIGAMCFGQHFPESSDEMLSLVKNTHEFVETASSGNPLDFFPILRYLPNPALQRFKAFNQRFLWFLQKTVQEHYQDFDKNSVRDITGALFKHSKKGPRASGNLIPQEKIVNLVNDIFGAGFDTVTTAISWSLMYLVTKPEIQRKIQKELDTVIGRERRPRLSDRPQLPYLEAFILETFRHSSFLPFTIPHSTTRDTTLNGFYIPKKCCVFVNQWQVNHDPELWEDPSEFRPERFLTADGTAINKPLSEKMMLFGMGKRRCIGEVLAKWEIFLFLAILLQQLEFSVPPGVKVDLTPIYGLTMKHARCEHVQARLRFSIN
Summary of the method: (§1)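 Human hepatic microsomes were mixed with assay buffer and NADPH-generating system. They were preincubated 15 min at 37 °C with test compound (added solutions 0–250 µM), reference inhibitor or buffer-only background control. A fluorogenic substrate/NADP+ mixture followed, with final protein 10 µg/well. Fluorescence ex/em was 406/468 nm (CYP1A2), 415/502 nm (CYP2C9) and 390/468 nm (CYP2D6). Results are substrate RFU% as mean ± SEM, n = 3 or 4.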

CYP1A2 [2] = target: T1, CYP1A2; experiment: CYP1A2 luminescent P450-Glo assay in PHHs; assay type: cell-based; conditions: 2 h; MI-1851 10, 20, 50 and 100 µM; α-naphthoflavone 10 µM
Summary of the method: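 Cryopreserved primary human hepatocytes were thawed in recovery medium and plated for 6 h in medium with 5% FBS. They were then kept FBS-free on collagen-coated membrane inserts at 37 °C, 5% CO2. Cells were washed in serum-free medium and exposed 2 h to test compound (0–100 µM; freshly diluted from 10 mM DMSO stock). CYP1A2 was read by P450-Glo with luciferin 1A2. Groups were compared by one-way ANOVA/Tukey.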

SARS-CoV-2 = conditions: cited from earlier work; for effect on viral replication in Calu-3 cells: infected with SARS-CoV-2 at MOI 0.001 for 90 min
[3] = test system: SARS-CoV-2 pseudoparticles; conditions: cited from earlier work
human recombinant CYP3A4 = human recombinant CYP3A4 (Homo sapiens, UniProt P08684); conditions: microsomal and recombinant enzyme experiments; cited from earlier work
[4] = test system: human intestinal epithelial cells; conditions: up to 50 μM, 24 h cytotoxicity assays; cited from earlier work
PHHs = conditions: up to 50 μM, 24 h cytotoxicity assays; cited from earlier work
HSA = conditions: previous investigation; cited from earlier work
CYP2C9 = CYP2C9 (Homo sapiens, UniProt P11712); experiment: Fluorometric CYP2C9 assay in human hepatic microsomes; assay type: in vitro ADME; conditions: MI-1851 50 µM; tienilic acid 60 µM
Summary of the method: as §1

[5] = canavanine, replacing arginine in P2 and P4; cited from earlier work
CYP2D6 = CYP2D6 (Homo sapiens, UniProt P10635); experiment: Fluorometric CYP2D6 assay in human hepatic microsomes; assay type: in vitro ADME; conditions: MI-1851 50 µM; quinidine 3 µM
Summary of the method: as §1

human recombinant CYP3A4, sequence (P08684 whole entry): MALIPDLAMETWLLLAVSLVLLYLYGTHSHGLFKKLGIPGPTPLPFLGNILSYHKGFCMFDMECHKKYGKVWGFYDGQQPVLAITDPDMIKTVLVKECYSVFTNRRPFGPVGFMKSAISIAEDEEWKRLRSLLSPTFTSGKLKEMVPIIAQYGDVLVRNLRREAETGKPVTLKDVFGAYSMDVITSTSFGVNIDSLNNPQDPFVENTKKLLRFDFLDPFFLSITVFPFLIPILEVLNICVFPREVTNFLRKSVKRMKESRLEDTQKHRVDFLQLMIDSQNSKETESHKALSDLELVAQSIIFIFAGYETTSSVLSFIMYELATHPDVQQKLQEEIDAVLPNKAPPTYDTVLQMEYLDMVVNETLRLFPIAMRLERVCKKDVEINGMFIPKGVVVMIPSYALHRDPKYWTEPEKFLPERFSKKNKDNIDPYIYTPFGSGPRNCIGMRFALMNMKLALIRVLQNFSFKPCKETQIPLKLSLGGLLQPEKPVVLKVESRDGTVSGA
CYP2D6, sequence (P10635 whole entry): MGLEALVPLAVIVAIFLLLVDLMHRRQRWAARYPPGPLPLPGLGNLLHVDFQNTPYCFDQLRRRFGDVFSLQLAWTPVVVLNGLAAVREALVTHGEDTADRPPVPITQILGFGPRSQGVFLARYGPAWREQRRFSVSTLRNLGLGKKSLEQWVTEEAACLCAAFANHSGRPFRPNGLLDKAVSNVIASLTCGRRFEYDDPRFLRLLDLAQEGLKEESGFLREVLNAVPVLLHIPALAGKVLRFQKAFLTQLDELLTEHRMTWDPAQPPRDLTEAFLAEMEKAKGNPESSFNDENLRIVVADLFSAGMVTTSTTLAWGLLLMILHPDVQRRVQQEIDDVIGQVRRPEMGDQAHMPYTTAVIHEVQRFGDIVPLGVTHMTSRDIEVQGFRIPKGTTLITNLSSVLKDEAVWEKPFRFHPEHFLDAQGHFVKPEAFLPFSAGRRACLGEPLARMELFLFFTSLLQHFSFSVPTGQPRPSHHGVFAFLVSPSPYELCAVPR
CYP2C9, sequence (P11712 whole entry): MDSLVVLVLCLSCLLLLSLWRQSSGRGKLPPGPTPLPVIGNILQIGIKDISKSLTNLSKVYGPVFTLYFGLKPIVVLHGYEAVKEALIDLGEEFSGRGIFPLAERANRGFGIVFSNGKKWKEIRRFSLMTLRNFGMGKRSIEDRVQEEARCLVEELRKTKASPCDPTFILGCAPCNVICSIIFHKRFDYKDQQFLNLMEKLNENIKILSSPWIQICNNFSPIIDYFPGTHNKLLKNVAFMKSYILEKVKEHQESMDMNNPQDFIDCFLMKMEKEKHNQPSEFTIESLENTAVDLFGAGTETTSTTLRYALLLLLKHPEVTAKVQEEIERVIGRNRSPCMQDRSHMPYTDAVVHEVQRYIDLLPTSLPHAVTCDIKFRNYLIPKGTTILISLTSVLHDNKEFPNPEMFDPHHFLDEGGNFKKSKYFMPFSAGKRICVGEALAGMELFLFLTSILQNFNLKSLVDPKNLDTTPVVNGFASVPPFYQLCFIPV

## O=c1cc(-c2ccccc2)oc2c1ccc1ccccc12 [α-naphthoflavone]
CYP1A2 [1]
  effect on human microsomal CYP1A2 activity: significant inhibition
CYP1A2 [2]
  effect on CYP1A2 activity in PHHs: significant inhibitory effects

## aprotinin
SARS-CoV-2; 10 µM, 48 h post infection
  effect on virus replication in vitro: decreased the virus replication
SARS-CoV-2
  effect on viral replication in Calu-3 cells: inhibit viral replication

## CCOC(=O)[C@H]1O[C@@H]1C(=O)N[C@@H](CC(C)C)C(=O)NCCC(C)C [E64d]
[3]
  effect on infection with SARS-CoV-2 pseudoparticles: could decrease infection

## COc1ccc(-c2cccc(S(=O)(=O)N[C@@H](Cc3cccc(C(=N)N)c3)C(=O)N3CCN(C(=O)NC4CCCCC4)CC3)c2)c(OC)c1 [MI-1900]
Human recombinant CYP3A4
  inhibition of CYP3A4: potent inhibitors of CYP3A4 at the nanomolar or low micromolar range
SARS-CoV-2
  effect on viral titers in human airway epithelial Calu-3 cells: efficiently reduced
  effect on viral replication in Calu-3 cells: inhibit viral replication
[4]
  damage to human intestinal epithelial cells: did not cause damage
PHHs
  damage to PHHs: did not cause damage
HSA
  interactions with HSA: no or only weak interactions

## N=C(N)c1cccc(C[C@H](NS(=O)(=O)c2cccc(-c3ccc(Cl)cc3Cl)c2)C(=O)N2CCC(CCN)CC2)c1.O=C(O)C(F)(F)F.O=C(O)C(F)(F)F [MI-432]
Human recombinant CYP3A4
  inhibition of CYP3A4: potent inhibitors of CYP3A4 at the nanomolar or low micromolar range
SARS-CoV-2
  effect on viral titers in human airway epithelial Calu-3 cells: efficiently reduced
  effect on viral replication in Calu-3 cells: inhibit viral replication
HSA
  interactions with HSA: no or only weak interactions

## O=C(O)COc1ccc(C(=O)c2cccs2)c(Cl)c1Cl [tienilic acid]
CYP2C9
  effect on human microsomal CYP2C9 activity: significant inhibition

## N=C(N)NOCC[C@H](N)C(=O)O [canavanine]
[5]
  pKa: 7.04

## C=C[C@H]1C[N@@]2CC[C@H]1C[C@@H]2[C@@H](O)c1ccnc2ccc(OC)cc12 [quinidine]
CYP2D6
  effect on human microsomal CYP2D6 activity: significant inhibition
